We go through 27 compounds from ChEMBL document CHEMBL1154234, “Cytotoxic constituents of Soymida febrifuga from Myanmar” (J Nat Prod, 2009).

The structures appear in SMILES notation.

What all share (format): functional, cell-based
Test [1] is described as follows: Cytotoxicity against mouse Colon 26-L5 cells after 72 hrs by MTT assay. The essentials: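 Murine colon 26-L5 cells kept in RPMI 1640 with 10% FBS, 0.1% NaHCO3, 1% antibiotic antimycotic. Plated at 2 × 10^3/well, 24 h attachment at 37 °C, 5% CO2, then varying concentrations for 72 h. Read-out: MTT (0.5 mg/mL) 2 h, DMSO extraction, 550 nm; IC50 from means of three wells.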
(Formazan colour is commonly taken as a measure of viable cells.)

Test [2] is described as follows: Cytotoxicity against mouse B16-BL6 cells after 72 hrs by MTT assay. The conditions noted are these: B16-BL6, 72 h. In outline:
(§1)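 Cells grown in MEMR with 10% FBS, 0.1% NaHCO3 and 1% antibiotic antimycotic; seeded 2 × 10^3/well and left 24 h at 37 °C, 5% CO2 to attach. Graded concentrations then added in medium for 72 h; MTT (0.5 mg/mL) for 2 h, formazan taken up in DMSO, absorbance at 550 nm. IC50 from means of three wells.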

The next test deals with HeLa. Kind of test: Cytotoxicity against human HeLa cells after 72 hrs by MTT assay. The essentials:
as §1

In another test the test system is PANC-1. Put plainly: Cytotoxicity against human PANC1 cells in nutrient-deprived condition after 24 hrs by WST8 assay. The essentials:
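PANC-1 seeded 2 × 10^4/well in DMEM, 24 h at 37 °C, 5% CO2; washed with PBS and switched to nutrient-deprived medium (or DMEM) with serial dilutions for 24 h. After PBS wash, DMEM with 10% WST-8 added for 3 h, absorbance at 450 nm. Viability vs blank and untreated control from three wells; PC50 reported.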

For another test, the system named is HT-1080. Kind of test: Cytotoxicity against human HT1080 cells after 72 hrs by MTT assay. Particulars: HT-1080, 72 h. In outline: as §1
In a further test the test system is A549. Put plainly: Cytotoxicity against human A549 cells after 72 hrs by MTT assay. The conditions noted are these: A549, 72 h. The essentials:
as §1

Consider `Cc1c(O)ccc2c1O[C@@H](c1ccc(O)cc1)CC2`, for which the IC50 (as a rule, the midpoint of a concentration-inhibition curve) turned out to be 40.2 µM in test [1]; 98.9 µM in test [2]; 89.2 µM with HeLa; 24.1 µM in the test on HT-1080; 39.7 µM in the test on A549. This compound also came in with a PC50 in the test on PANC-1 of 85.8 µM.
For `COc1ccc(C(=O)CCc2c(OC)cc(O)cc2OC)cc1`, the IC50 in test [1] is 68.1 µM; in test [2] it was 70.1 µM; with HeLa it was over 100 µM; in the test with HT-1080 it was over 100 µM; in the test with A549, over 100 µM. In the test on PANC-1, the PC50 worked out at 85.7 µM.
Take `COc1cc(O)cc2c1OC[C@H](Cc1ccc(O)cc1)C2`: the IC50 in test [1] was 49.5 µM; in test [2], over 100 µM; in the test on HeLa it was 65.6 µM; in the test on HT-1080 it was 70.2 µM; with A549, over 100 µM. Also, in the test on PANC-1, the PC50 was over 100 µM.
Take `COc1cc2c(cc1O)C[C@@H](Cc1ccc(O)cc1)CO2`: the half-maximal inhibitory concentration (IC50) in test [1] was determined as 22.2 µM; in test [2], 75.4 µM; with HeLa it was 37.8 µM; in the test on HT-1080, 17.5 µM; with A549 it was 19.1 µM. The PC50 with PANC-1 is 63 µM.
Consider `COc1ccc(C[C@@H]2COc3cc(O)cc(O)c3C2=O)cc1`, for which the IC50 in test [1] is 30.6 µM; in test [2] it was 64.3 µM; with HeLa, over 100 µM; with HT-1080, over 100 µM; in the test with A549, over 100 µM. Besides, in the test on PANC-1 (Homo sapiens, PANC-1, 24 h), the PC50 is over 100 µM.
As to `COc1cc2cc(Cc3ccc(O)cc3)c(=O)oc2cc1O`, the IC50 in test [1] was 61.8 µM; in test [2] it was over 100 µM; in the test with HeLa it was 69.5 µM; with HT-1080, 40.3 µM; in the test on A549 it was 88.1 µM. This compound also showed a PC50 with PANC-1 of 86.7 µM.
Turning to `Oc1ccc(C[C@H]2COc3cc(O)ccc3C2)cc1`, the IC50 in test [1] was 44.5 µM; in test [2] it was over 100 µM; in the test with HeLa it was over 100 µM; with HT-1080, 79.6 µM; in the test on A549, over 100 µM. Moreover, in the test with PANC-1, the PC50 amounted to 79 µM.
For the compound `COc1c(O)cc2c(c1O)C(=O)[C@H](Cc1ccc(O)cc1)CO2`, the IC50 is 89.5 µM in test [1]; over 100 µM in test [2]; over 100 µM in the test on HeLa; 96.2 µM in the test on HT-1080; over 100 µM in the test on A549. The compound also had a PC50 in the test on PANC-1 of over 100 µM.
In the case of `O=C1c2c(O)cc(O)cc2OC[C@H]1Cc1ccc(O)cc1`, the IC50 in test [1] was 57.8 µM; in test [2], over 100 µM; in the test with HeLa it was over 100 µM; in the test on HT-1080 it was over 100 µM; in the test on A549, over 100 µM. The same compound came in with a PC50 with PANC-1 of over 100 µM.
`O=C1c2ccc(O)cc2OC[C@H]1Cc1ccc(O)cc1`: the IC50 is 69.3 µM in test [1]; 99.6 µM in test [2]; over 100 µM in the test on HeLa; over 100 µM in the test with HT-1080; over 100 µM in the test with A549. In the test on PANC-1, this compound registered a PC50 of over 100 µM.
For `COc1cc(O)c(C)c2c1CC[C@H](c1ccc(O)cc1)O2`, the IC50 in test [1] is 59.1 µM; in test [2] it was 89.1 µM; in the test with HeLa it was 74 µM; with HT-1080, 37 µM; in the test on A549 it was 35.5 µM. In addition, in the test with PANC-1, the PC50 was 70.1 µM.
Regarding `COc1ccc2c(c1)O[C@H](c1ccc(O)cc1)CC2`, the IC50 in test [1] was 52.8 µM; in test [2], 40.8 µM; in the test with HeLa, over 100 µM; in the test with HT-1080, over 100 µM; in the test with A549 it was over 100 µM. In addition, in the test with PANC-1, the PC50 is 74 µM.
`COc1ccc(CCC(=O)c2ccc(O)cc2)c(O)c1`: the IC50 was 81.4 µM in test [1]; 57.8 µM in test [2]; 46.1 µM in the test on HeLa; over 100 µM with HT-1080; 12 µM in the test with A549. The same compound showed a PC50 in the test with PANC-1 of over 100 µM.
For `O=C(/C=C/c1ccccc1O)c1ccc(O)cc1O`, the IC50 is 28.9 µM in test [1]; over 100 µM in test [2]; 89.1 µM in the test on HeLa; 40.4 µM in the test on HT-1080; 89.9 µM with A549. This compound also displayed a PC50 in the test on PANC-1 of over 100 µM.
Take `O=C(CCc1ccc(O)cc1O)c1ccc(O)cc1`: the IC50 (in test [1]; in test [2]; in the test with HeLa; in the test on HT-1080; in the test on A549) was over 100 µM throughout. The PC50 in the test with PANC-1 was over 100 µM.
Take `COc1cc(O)ccc1C(=O)/C=C/c1ccc(O)cc1`: the IC50 in test [1] turned out to be 14.1 µM; in test [2], 49.9 µM; with HeLa, 33.3 µM; with HT-1080 it was 26.7 µM; in the test with A549, 66.5 µM. This compound also displayed a PC50 with PANC-1 of over 100 µM.
Regarding `COc1ccc(CCC(=O)c2ccc(O)cc2)c(OC)c1`, the IC50 in test [1] was 32.2 µM; in test [2] it was 55.5 µM; with HeLa, over 100 µM; in the test on HT-1080 it was over 100 µM; in the test with A549, 89.5 µM. Moreover, the PC50 with PANC-1 came out at 83.2 µM.
For `COc1cc(O)cc(OC)c1CCC(=O)c1ccc(O)cc1`, the IC50 in test [1] was determined as 40.2 µM; in test [2], 84.4 µM; in the test on HeLa it was 49 µM; in the test with HT-1080, 67.2 µM; in the test with A549, 42.9 µM. The PC50 in the test with PANC-1 worked out at 69.7 µM.
For the compound `COc1cc(O)cc(/C=C/c2ccc(O)cc2)c1`, the IC50 is 35.8 µM in test [1]; over 100 µM in test [2]; 48.4 µM with HeLa; 89.1 µM in the test with HT-1080; 91.8 µM in the test with A549. In the test with PANC-1, this compound showed a PC50 of 71.4 µM.
Regarding `O=C(/C=C/c1ccccc1)c1ccc(O)cc1O` [2',4'-DIHYDROXYCHALCONE], the IC50 in test [1] is 4.71 µM; in test [2], over 100 µM; in the test with HeLa, 24.4 µM; in the test with HT-1080, 17 µM; in the test with A549 it was 23.2 µM. Besides, in the test with PANC-1, the PC50 was 19 µM.
With `COc1cccc2c1C(=O)c1c(O)c3c(c(O)c1C2=O)C[C@@](O)(C(=O)CO)C[C@@H]3O[C@H]1C[C@H](N)[C@H](O)[C@H](C)O1` [DOXORUBICIN], the IC50 in test [1] is 3.12 µM; in test [2] it was 3.07 µM; in the test on HT-1080 it was 0.41 µM; with A549 it was 0.84 µM.
In the case of `O=c1[nH]cc(F)c(=O)[nH]1` [FLUOROURACIL], the IC50 in test [1] was 0.41 µM; in test [2], 7.39 µM; in the test with HeLa, 0.44 µM; in the test with HT-1080, 8.58 µM; in the test with A549 it was 5.91 µM.
Regarding `COc1cc(C(O)C(O)CO)ccc1O` (centres undefined) [GUAIACYL GLYCEROL], the IC50 in test [1] is 96.9 µM; in test [2] it was over 100 µM; in the test with HeLa, over 100 µM; with HT-1080, over 100 µM; in the test on A549, over 100 µM. The PC50 in the test with PANC-1 was over 100 µM.
With `O=C(O)c1ccc(O)cc1` [PARABEN], the IC50 in test [1] was 33.3 µM; in test [2], 63.3 µM; in the test with HeLa it was 36.2 µM; in the test with HT-1080 it was over 100 µM; with A549, over 100 µM. In the test on PANC-1, this compound displayed a PC50 of over 100 µM.
For `O=C1C[C@@H](c2ccccc2)Oc2cc(O)cc(O)c21` [PINOCEMBRIN], the IC50 is 71 µM in test [1]; over 100 µM in test [2]; over 100 µM with HeLa; 72.8 µM in the test on HT-1080; over 100 µM in the test with A549. The compound also returned a PC50 with PANC-1 of 72.9 µM.
`COc1cc(/C=C/c2ccc(O)cc2)cc(OC)c1` [PTEROSTILBENE]: the IC50 amounted to 2.96 µM in test [1]; 15.9 µM in test [2]; 9.43 µM with HeLa; 93.4 µM in the test on HT-1080; 71.7 µM in the test on A549. Also, the PC50 with PANC-1 was determined as 44.4 µM.
In the case of `Oc1ccc([C@H]2CCc3ccc(O)cc3O2)cc1` [TUPICHINOL C], the IC50 in test [1] is 43.9 µM; in test [2] it was over 100 µM; in the test with HeLa it was 93.4 µM; in the test with HT-1080, 50.1 µM; in the test on A549, 94 µM. The compound further registered a PC50 in the test with PANC-1 of over 100 µM.
